# Laboratory results reported in ChEMBL document CHEMBL1125920, “Synthesis and biological activity of 5-alkyl-1,7,8-trisubstituted-6-fluoroquinoline-3-carboxylic acids” (1991).
# Key:
# Enterobacter cloacae = test: Antibacterial activity against gram negative organism, […] (MA2646); format: functional
# Pseudomonas aeruginosa = test: Antibacterial activity was determined against gram negative organism, Pseudomonas aeruginosa (UI-18); format: functional
# How it was run: (§1)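 MIC by standard microtitration against a panel of 10 representative Gram-negative and Gram-positive organisms; values reported in µg/mL.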
# Bacteria = test: Antibacterial activity was determined against gram negative organism, Providencia rettgeri. (M1771); format: functional; how it was run: as §1
# Streptococcus pneumoniae = test: Antibacterial activity was determined against gram positive organism, Streptococcus pneumoniae (SV-1); format: functional; how it was run: as §1
# Enterococcus faecalis = test: Antibacterial activity was determined against gram positive organism, Streptococcus faecalis (MGH-2); format: functional; how it was run: as §1
# Streptococcus pyogenes = test: Antibacterial activity was determined against gram positive organism, Streptococcus pyogenes (C203); format: functional; how it was run: as §1
# Staphylococcus aureus [1] = test: Antibacterial activity was determined against gram positive organism, Staphylococcus aureus (H228); format: functional; how it was run: as §1
# Staphylococcus aureus [2] = test: Antibacterial activity was determined against gram positive organism, Staphylococcus aureus (UC76); format: functional; how it was run: as §1
# [3] = MIC ratio measured as the mean MICs of gram-negative bacteria; format: functional
# How it was run: (§2)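 Geometric mean of the MICs (µg/mL) over the Gram-negative or the Gram-positive strains of the 10-organism microtitration panel, calculated separately for each class.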
# [4] = MIC ratio measured as the mean MICs of gram-positive bacteria; format: functional; how it was run: as §2
# [5] = target: DNA gyrase (Escherichia coli) (UniProt P0AES6+P0AES4)
# Escherichia coli = test: Antibacterial activity was determined against gram negative organism, E. coli(vogel); format: functional; how it was run: as §1
# Klebsiella pneumoniae = test: Antibacterial activity was determined against gram negative organism, K. pneumoniae (MGH-2); format: functional; how it was run: as §1
SMILES,MIC (Enterobacter cloacae),MIC (Pseudomonas aeruginosa),MIC (Bacteria),MIC (Streptococcus pneumoniae),MIC (Enterococcus faecalis),MIC (Streptococcus pyogenes),MIC (Staphylococcus aureus [1]),MIC (Staphylococcus aureus [2]),Ratio [3],Ratio [4],DNA cleavage [5],MIC (Escherichia coli),MIC (Klebsiella pneumoniae)
CC1CN(c2c(F)cc3c(=O)c(C(=O)O)cn(C4CC4)c3c2F)CCN1 (stereo not drawn),0.05 µg/mL,0.4 µg/mL,0.1 µg/mL,0.4 µg/mL,0.4 µg/mL,0.4 µg/mL,0.2 µg/mL,0.1 µg/mL,0.066,0.26,1 µg/mL,–,–
Cc1c(F)c(N2CCNCC2)c(Cl)c2c1c(=O)c(C(=O)O)cn2C1CC1,0.05 µg/mL,0.2 µg/mL,0.2 µg/mL,0.1 µg/mL,0.2 µg/mL,0.2 µg/mL,0.05 µg/mL,0.025 µg/mL,0.087,0.087,1.5 µg/mL,0.025 µg/mL,0.1 µg/mL
CCNCC1CCN(c2cc3c(cc2F)c(=O)c(C(=O)O)cn3CC)C1 (stereo not drawn),0.4 µg/mL,3.1 µg/mL,1.6 µg/mL,0.2 µg/mL,0.2 µg/mL,0.1 µg/mL,0.2 µg/mL,0.1 µg/mL,0.6,0.15,2.5 µg/mL,0.1 µg/mL,0.4 µg/mL
Cc1c(F)c(N2CCC(N)C2)cc2c1c(=O)c(C(=O)O)cn2-c1ccc(F)cc1F (stereo not drawn),0.05 µg/mL,0.8 µg/mL,0.2 µg/mL,0.025 µg/mL,0.1 µg/mL,0.05 µg/mL,0.05 µg/mL,0.013 µg/mL,0.13,0.038,0.37 µg/mL,0.05 µg/mL,0.1 µg/mL
CCn1cc(C(=O)O)c(=O)c2cc(F)c(N3CCC(N)C3)c(F)c21 (stereo not drawn),0.1 µg/mL,0.4 µg/mL,0.2 µg/mL,0.4 µg/mL,0.4 µg/mL,0.2 µg/mL,0.4 µg/mL,0.1 µg/mL,0.17,0.27,2.5 µg/mL,0.1 µg/mL,0.2 µg/mL
CCNCC1CCN(c2cc3c(c(C)c2F)c(=O)c(C(=O)O)cn3-c2ccc(F)cc2F)C1 (stereo not drawn),0.8 µg/mL,3.1 µg/mL,1.6 µg/mL,0.025 µg/mL,0.2 µg/mL,0.025 µg/mL,0.1 µg/mL,0.025 µg/mL,1.05,0.05,0.75 µg/mL,0.4 µg/mL,0.8 µg/mL
CCNCC1CCN(c2cc3c(c(C)c2F)c(=O)c(C(=O)O)cn3CC)C1 (stereo not drawn),3.1 µg/mL,25 µg/mL,12.5 µg/mL,0.8 µg/mL,1.6 µg/mL,1.6 µg/mL,1.6 µg/mL,0.4 µg/mL,6.28,1.06,3 µg/mL,1.6 µg/mL,6.3 µg/mL
CCn1cc(C(=O)O)c(=O)c2c(C)c(F)c(N3CCNCC3)c(F)c21,0.05 µg/mL,1.6 µg/mL,0.4 µg/mL,6.3 µg/mL,3.1 µg/mL,12.5 µg/mL,0.8 µg/mL,0.2 µg/mL,0.2,2.08,7.5 µg/mL,0.05 µg/mL,0.2 µg/mL
O=C(O)c1cn(-c2ccc(F)cc2F)c2cc(N3CCNCC3)c(F)cc2c1=O,0.05 µg/mL,0.8 µg/mL,0.1 µg/mL,0.1 µg/mL,0.4 µg/mL,0.2 µg/mL,0.4 µg/mL,0.05 µg/mL,0.11,0.17,–,0.05 µg/mL,0.1 µg/mL
CCn1cc(C(=O)O)c(=O)c2cc(F)c(N3CCC(N)C3)cc21 (stereo not drawn),0.1 µg/mL,0.8 µg/mL,0.2 µg/mL,0.4 µg/mL,0.8 µg/mL,0.4 µg/mL,0.8 µg/mL,0.1 µg/mL,0.2,0.4,2.5 µg/mL,0.1 µg/mL,0.2 µg/mL
CC1(CN)CCN(c2c(F)cc3c(=O)c(C(=O)O)cn(C4CC4)c3c2F)C1 (stereo not drawn),0.025 µg/mL,–,0.2 µg/mL,0.006 µg/mL,0.013 µg/mL,0.025 µg/mL,–,0.003 µg/mL,0.1,0.095,2.6 µg/mL,0.05 µg/mL,0.1 µg/mL
Cc1c(F)c(N2CCC(C)(CN)C2)cc2c1c(=O)c(C(=O)O)cn2C1CC1 (stereo not drawn),0.1 µg/mL,1.6 µg/mL,0.8 µg/mL,0.006 µg/mL,0.1 µg/mL,0.013 µg/mL,0.025 µg/mL,0.006 µg/mL,0.35,0.016,0.75 µg/mL,0.1 µg/mL,0.4 µg/mL
CCn1cc(C(=O)O)c(=O)c2c(C)c(F)c(N3CCC(N)C3)cc21 (stereo not drawn),0.2 µg/mL,3.1 µg/mL,1.6 µg/mL,1.6 µg/mL,1.6 µg/mL,3.1 µg/mL,1.6 µg/mL,0.4 µg/mL,0.69,1.38,6.3 µg/mL,0.2 µg/mL,0.8 µg/mL
CC1CN(c2cc3c(cc2F)c(=O)c(C(=O)O)cn3-c2ccc(F)cc2F)CCN1 (stereo not drawn) [TEMAFLOXACIN],0.05 µg/mL,1.6 µg/mL,0.2 µg/mL,0.1 µg/mL,0.2 µg/mL,0.1 µg/mL,0.1 µg/mL,0.025 µg/mL,0.15,0.087,0.75 µg/mL,0.05 µg/mL,0.1 µg/mL
NC1CCN(c2c(F)cc3c(=O)c(C(=O)O)cn(C4CC4)c3c2Cl)C1 (stereo not drawn) [CLINAFLOXACIN],0.025 µg/mL,0.05 µg/mL,0.025 µg/mL,0.025 µg/mL,0.05 µg/mL,0.05 µg/mL,0.025 µg/mL,0.013 µg/mL,0.029,0.029,0.5 µg/mL,0.025 µg/mL,0.025 µg/mL
CCc1c(F)c(N2CCC(N)C2)cc2c1c(=O)c(C(=O)O)cn2C1CC1 (stereo not drawn),0.8 µg/mL,12.5 µg/mL,6.3 µg/mL,1.6 µg/mL,25 µg/mL,3.1 µg/mL,12.5 µg/mL,3.1 µg/mL,2.09,5.45,–,0.4 µg/mL,1.6 µg/mL
CCn1cc(C(=O)O)c(=O)c2c(C)c(F)c(N3CCNCC3)cc21,0.2 µg/mL,1.6 µg/mL,0.4 µg/mL,3.1 µg/mL,1.6 µg/mL,6.3 µg/mL,3.1 µg/mL,0.4 µg/mL,0.35,2.08,3 µg/mL,0.1 µg/mL,0.4 µg/mL
CCn1cc(C(=O)O)c(=O)c2cc(F)c(N3CCNCC3)cc21 [NORFLOXACIN],–,–,0.025 µg/mL,–,–,–,–,–,0.057,0.61,1 µg/mL,–,–
CCn1cc(C(=O)O)c(=O)c2c(C)c(F)c(N3CCC(N)C3)c(F)c21 (stereo not drawn),0.05 µg/mL,1.6 µg/mL,0.4 µg/mL,1.6 µg/mL,0.8 µg/mL,3.1 µg/mL,0.4 µg/mL,0.1 µg/mL,0.2,0.69,3 µg/mL,0.05 µg/mL,0.2 µg/mL
CC1(CN)CCN(c2cc3c(cc2F)c(=O)c(C(=O)O)cn3C2CC2)C1 (stereo not drawn),0.8 µg/mL,0.8 µg/mL,0.8 µg/mL,0.025 µg/mL,0.1 µg/mL,0.05 µg/mL,–,–,0.53,0.044,3 µg/mL,0.2 µg/mL,0.4 µg/mL
NC1CCN(c2cc3c(cc2F)c(=O)c(C(=O)O)cn3-c2ccc(F)cc2F)C1 (stereo not drawn),0.05 µg/mL,0.4 µg/mL,0.1 µg/mL,0.025 µg/mL,0.1 µg/mL,0.025 µg/mL,0.05 µg/mL,0.013 µg/mL,0.076,0.033,–,0.025 µg/mL,0.05 µg/mL
CCc1c(F)c(N2CCNC(C)C2)cc2c1c(=O)c(C(=O)O)cn2C1CC1 (stereo not drawn),0.8 µg/mL,6.3 µg/mL,6.3 µg/mL,12.5 µg/mL,> 25 µg/mL,25 µg/mL,6.3 µg/mL,3.1 µg/mL,1.83,10.9,–,0.4 µg/mL,1.6 µg/mL
CCNCC1CCN(c2cc3c(cc2F)c(=O)c(C(=O)O)cn3-c2ccc(F)cc2F)C1 (stereo not drawn),0.4 µg/mL,3.1 µg/mL,1.6 µg/mL,0.1 µg/mL,0.2 µg/mL,0.1 µg/mL,0.1 µg/mL,0.025 µg/mL,0.79,0.087,–,0.2 µg/mL,0.8 µg/mL
CCn1cc(C(=O)O)c(=O)c2cc(F)c(N3CC(C)NC(C)C3)cc21 (stereo not drawn),0.2 µg/mL,6.3 µg/mL,0.8 µg/mL,1.6 µg/mL,1.6 µg/mL,1.6 µg/mL,1.6 µg/mL,0.4 µg/mL,0.6,1.21,–,0.2 µg/mL,0.4 µg/mL
CCc1c(F)c(N2CCNCC2)cc2c1c(=O)c(C(=O)O)cn2C1CC1,0.8 µg/mL,12.5 µg/mL,6.3 µg/mL,12.5 µg/mL,> 25 µg/mL,25 µg/mL,25 µg/mL,6.3 µg/mL,1.91,16.2,–,0.4 µg/mL,1.6 µg/mL
